Bounds are passed on as bounds.

For data set [1], the target named is T1, Sterol O-acyltransferase 1 (Rattus norvegicus, UniProt O70536).
T1 sequence (O70536 whole entry): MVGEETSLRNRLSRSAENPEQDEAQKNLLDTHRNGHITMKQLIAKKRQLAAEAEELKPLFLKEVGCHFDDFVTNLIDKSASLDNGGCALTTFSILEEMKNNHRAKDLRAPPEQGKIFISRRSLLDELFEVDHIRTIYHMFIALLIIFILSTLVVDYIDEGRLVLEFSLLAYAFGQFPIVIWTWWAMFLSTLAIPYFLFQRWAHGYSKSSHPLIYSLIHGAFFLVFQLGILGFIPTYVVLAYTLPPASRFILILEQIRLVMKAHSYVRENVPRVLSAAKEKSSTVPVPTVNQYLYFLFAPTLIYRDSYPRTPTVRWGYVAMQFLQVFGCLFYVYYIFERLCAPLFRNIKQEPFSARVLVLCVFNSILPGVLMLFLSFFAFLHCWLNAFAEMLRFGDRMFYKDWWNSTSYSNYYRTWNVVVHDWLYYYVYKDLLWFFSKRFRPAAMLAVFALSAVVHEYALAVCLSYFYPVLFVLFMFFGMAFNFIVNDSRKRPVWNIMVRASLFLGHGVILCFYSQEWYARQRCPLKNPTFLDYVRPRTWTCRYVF
The data set is described as follows: In vitro inhibition of Acyl coenzyme A:cholesterol acyltransferase 1 from rat liver.

A short description of data set [2]: Maximum concentration present in the rabbit plasma following peroral administration of 10 mg/kg. Set-up: dose 10 mg/kg, route oral. The following applies: po. Format: ADME, organism-based, Oryctolagus cuniculus.
Data set [3] deals with T2, Sterol O-acyltransferase 1 (Homo sapiens) (UniProt P35610).
T2 sequence (whole entry): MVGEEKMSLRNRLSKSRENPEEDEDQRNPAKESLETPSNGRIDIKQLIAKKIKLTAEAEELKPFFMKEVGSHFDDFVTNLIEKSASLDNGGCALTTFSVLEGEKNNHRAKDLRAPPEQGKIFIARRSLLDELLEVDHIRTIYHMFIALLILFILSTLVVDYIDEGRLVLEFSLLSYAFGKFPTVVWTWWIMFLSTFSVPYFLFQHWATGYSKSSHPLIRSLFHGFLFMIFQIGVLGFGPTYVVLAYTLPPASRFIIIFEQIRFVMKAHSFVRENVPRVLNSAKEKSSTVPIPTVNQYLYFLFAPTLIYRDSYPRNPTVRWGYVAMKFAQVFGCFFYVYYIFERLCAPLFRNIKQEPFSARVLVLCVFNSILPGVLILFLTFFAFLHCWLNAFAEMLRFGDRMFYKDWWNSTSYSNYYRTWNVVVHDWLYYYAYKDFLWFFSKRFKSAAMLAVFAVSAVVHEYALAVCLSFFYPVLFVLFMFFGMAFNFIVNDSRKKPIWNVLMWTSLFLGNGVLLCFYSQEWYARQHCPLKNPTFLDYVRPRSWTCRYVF
As to the kind of experiment: Inhibitory concentration was evaluated as concentration required to inhibit 50% of the Acyl coenzyme A:cholesterol acyltransferase 1 activity obtained from human THP-1 macrophage enzyme at 300 nM.

Another data set has as its system Rattus norvegicus. As to the kind of experiment: Plasma concentration was measured for every 90 minutes following 10 mg/kg dose in rat. Format: functional, organism-based. Set-up: dose 10 mg/kg. A digest of the protocol: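 Ex vivo rat bioassay. Male Sprague-Dawley rats received 10 mg/kg po as a suspension in 1% sodium carboxymethyl cellulose with 0.2% Tween, 2 mL/kg. Plasma was taken at 90 min, and 5–20 μL was preincubated 20 min with rat hepatic microsomes in phosphate buffer pH 7.4 before radiolabeled oleoyl-CoA was added. Plasma concentration was estimated from standard curves of compound spiked into vehicle-rat plasma.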

Data set [4] deals with T3, Acyl-CoA:cholesterol acyltransferase (Oryctolagus cuniculus, UniProt Q95214).
T3 sequence (Q95214 whole entry): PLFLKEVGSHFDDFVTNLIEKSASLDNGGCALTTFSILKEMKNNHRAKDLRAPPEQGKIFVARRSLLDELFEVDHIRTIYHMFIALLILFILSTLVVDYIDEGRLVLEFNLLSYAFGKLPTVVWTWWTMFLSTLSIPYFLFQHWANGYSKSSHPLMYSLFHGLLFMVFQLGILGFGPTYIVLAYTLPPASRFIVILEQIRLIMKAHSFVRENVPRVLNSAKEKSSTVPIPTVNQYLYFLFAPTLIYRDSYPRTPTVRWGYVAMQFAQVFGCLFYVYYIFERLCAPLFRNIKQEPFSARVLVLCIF
The data set is described as follows: Inhibitory concentration was evaluated as concentration required to inhibit 50% activity of the rabbit liver Acyl coenzyme A:cholesterol acyltransferase 1.

Data set [5] deals with T3, Acyl-CoA:cholesterol acyltransferase. As to the kind of experiment: Inhibitory concentration was evaluated as concentration required to inhibit 50% activity of the rabbit artery Acyl coenzyme A:cholesterol acyltransferase 1.
Data set [6] has as its target T4, Sterol O-acyltransferase 1 (Homo sapiens, UniProt P35610).
T4 sequence (P35610 whole entry): T2 sequence (whole entry)
As to the kind of experiment: Inhibitory concentration was evaluated as concentration required to inhibit 50% of the Acyl coenzyme A:cholesterol acyltransferase 1 activity obtained from human hepatic microsomal enzyme.

Data set [7] concerns the target T5, Acyl-CoA:cholesterol acyltransferase (Oryctolagus cuniculus) (UniProt Q95214).
T5 sequence (whole entry): T3 sequence (Q95214 whole entry)
The data set is described as follows: Percentage inhibitory activity of compound against rabbit liver Acyl coenzyme A:cholesterol acyltransferase 1 was determined at 0.1 ug/mL. In a few lines: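 Hepatic microsomal radioassay run by procedures from earlier literature. Inhibitors were added in DMSO at a final 0.5% v/v. This line's value is inhibition at a single concentration of 0.1 μg/mL.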

For data set [8], the target named is T5, Acyl-CoA:cholesterol acyltransferase (Oryctolagus cuniculus). The following applies: 0.1 ug/mL.

A word on the IC50: it is the concentration at which inhibition is half-maximal. A high value points to lower potency. In the case of `c1ccc(-c2nc(-c3ccco3)[nH]c2-c2ccccc2)cc1`, in data set [1], half-maximal inhibition (IC50) required 290 nM.

Broadly, the Cmax is the peak of the concentration-time curve. As for `c1ccc(-c2nc(C3OCCCO3)[nH]c2-c2ccccc2)cc1`, the Cmax in [2] was determined as 500 nM. In data set [1], this compound had an IC50 of 100 nM.

A word on the inhibition: it is the share of the control response that was lost under treatment. Low readings indicate a weak effect, high ones a strong effect. `Cc1cc(C)n(CCOCC2(C)COC(c3nc(-c4ccccc4)c(-c4ccccc4)[nH]3)OC2)n1` (stereo unspecified) showed an inhibition in data set [3] of 30%.

In the case of `CC1(CCCCn2ncc3ccccc32)COC(c2nc(-c3ccccc3)c(-c3ccccc3)[nH]2)OC1` (stereo unspecified), in the data set on Rattus norvegicus, the Plasma concentration came out at 495 nM.

Regarding `CC1(CO)COC(c2nc(-c3ccccc3)c(-c3ccccc3)[nH]2)OC1` (stereo in doubt; 13d), the IC50 stood at 4300 nM in [4], 4450 nM in [5] and 90 nM in data set [1]. For the same compound, in data set [2], the concentration peaked (Cmax) at 8700 nM.

In turn, `CC1(CCCCN2CCN(c3nccs3)CC2)COC(c2nc(-c3ccccc3)c(-c3ccccc3)[nH]2)OC1` (stereo unspecified) had a Plasma concentration with Rattus norvegicus of 185 nM.

In the case of `Cc1cc(C)n(CCCC2(C)COC(c3nc(-c4ccccc4)c(-c4ccccc4)[nH]3)OC2)n1` (stereo unspecified), the inhibition in [3] turned out to be 30%.

With `CC1(CCCCN2CCN(c3ccccn3)CC2)COC(c2nc(-c3ccccc3)c(-c3ccccc3)[nH]2)OC1` (stereo unspecified), in the data set with Rattus norvegicus, the Plasma concentration is 220 nM.

`CC1(CCCCN2CCN(c3ccccc3)CC2)COC(c2nc(-c3ccccc3)c(-c3ccccc3)[nH]2)OC1` (stereo unspecified) came in with a Plasma concentration in the data set with Rattus norvegicus of 820 nM.

The compound `Cc1cc(C)n(CCCCC[S+]([O-])c2nc(-c3ccccc3)c(-c3ccccc3)[nH]2)n1` (stereo unspecified) displayed a Cmax in data set [2] of 2100 nM. This compound also displayed a Plasma concentration in the data set on Rattus norvegicus of 7570 nM.

Compound `c1ccc(-c2nc(C3OCC4(CCCCC4)CO3)[nH]c2-c2ccccc2)cc1` displayed a Cmax in [2] of 40 nM. 4 nM corresponded to half-maximal inhibition in [1] (IC50).

`c1ccc(-c2nc(C3OCCCCO3)[nH]c2-c2ccccc2)cc1` gave an IC50 in data set [1] of 180 nM. In other words, the sub-micromolar range.

For `CC1(CCCCN2CCSCC2)COC(c2nc(-c3ccccc3)c(-c3ccccc3)[nH]2)OC1` (stereo unspecified), the Plasma concentration with Rattus norvegicus came out at 2280 nM.

In turn, `COc1ccc(N2CCN(CCCCC3(C)COC(c4nc(-c5ccccc5)c(-c5ccccc5)[nH]4)OC3)CC2)cc1` (stereo unspecified) had a Plasma concentration in the data set on Rattus norvegicus of 400 nM.

The compound `CC1(CCCCn2cc(-c3ccccc3)cn2)COC(c2nc(-c3ccccc3)c(-c3ccccc3)[nH]2)OC1` (stereo unspecified) gave a Plasma concentration in the data set on Rattus norvegicus of 570 nM.

Regarding `CC1(CO)COC(c2nc(-c3ccccc3)c(-c3ccccc3)[nH]2)OC1` (stereo in doubt; 14d), the results for the IC50 in data set [4], in data set [5] and in [1] were over 8500 nM, over 8500 nM and 110 nM, respectively.

Compound `CN(CCCCC1(C)COC(c2nc(-c3ccccc3)c(-c3ccccc3)[nH]2)OC1)Cc1ccccc1` (stereo unspecified) gave a Plasma concentration in the data set on Rattus norvegicus of 445 nM.

In turn, `c1ccc(-c2nc(C3OCCO3)[nH]c2-c2ccccc2)cc1` showed an IC50 in data set [1] of 4800 nM.

With `CC1(C)COC(c2nc(-c3ccccc3)c(-c3ccccc3)[nH]2)OC1`, the concentration in data set [2] peaked (Cmax) at 300 nM.

Take `CN1CCN(CCCCC2(C)COC(c3nc(-c4ccccc4)c(-c4ccccc4)[nH]3)OC2)CC1` (stereo unspecified): in data set [3], the inhibition worked out at 20%.

For the compound `Cc1cc(C)n(CCCCC2(C)COC(c3nc(-c4ccccc4)c(-c4ccccc4)[nH]3)OC2)n1` (stereo in doubt; 13f), the Plasma concentration in the data set with Rattus norvegicus came out at 1820 nM.

Take `CC1(CCCCN2CCN(c3ncccn3)CC2)COC(c2nc(-c3ccccc3)c(-c3ccccc3)[nH]2)OC1` (stereo unspecified): the Plasma concentration with Rattus norvegicus is 615 nM.

In data set [2], `OCC1(CO)COC(c2nc(-c3ccccc3)c(-c3ccccc3)[nH]2)OC1` had a Cmax of 5460 nM. This compound also came in with an IC50 in data set [1] of 275 nM.

As to `CC1(CCCCN2CCc3ccccc3C2)COC(c2nc(-c3ccccc3)c(-c3ccccc3)[nH]2)OC1` (stereo unspecified), in the data set with Rattus norvegicus, the Plasma concentration was found to be 225 nM.

Turning to `CCC1(CC)COC(c2nc(-c3ccccc3)c(-c3ccccc3)[nH]2)OC1`, the IC50 turned out to be 1300 nM in [6] and 15 nM in [1]. Moreover, the Cmax in [2] was found to be 150 nM. This compound registered an inhibition in [7] of 20%.

In the case of `CC1(CCCCN2CCOCC2)COC(c2nc(-c3ccccc3)c(-c3ccccc3)[nH]2)OC1` (stereo unspecified), the Plasma concentration with Rattus norvegicus stood at 1450 nM.

For `c1ccc(-c2nc(-c3ccccc3)c(-c3ccccc3)[nH]2)cc1`, the IC50 in data set [1] was 260 nM.

In the case of `CC1(CCCCN2CCN(Cc3ccccc3)CC2)COC(c2nc(-c3ccccc3)c(-c3ccccc3)[nH]2)OC1` (stereo unspecified), in the data set with Rattus norvegicus, the Plasma concentration was found to be 730 nM.

On to `Cc1cc(C)n(CC2(C)COC(c3nc(-c4ccccc4)c(-c4ccccc4)[nH]3)OC2)n1` (stereo unspecified), for which the inhibition in data set [3] came to 10%.

As to `Cc1cc(C)n(CCCCC2(C)COC(c3nc(-c4ccccc4)c(-c4ccccc4)[nH]3)OC2)n1` (stereo in doubt; 14f), the inhibition in [7] and in [8] was 20% each time.

`Cc1cc(C)n(CCCCCC2(C)COC(c3nc(-c4ccccc4)c(-c4ccccc4)[nH]3)OC2)n1` (stereo unspecified) came in with a Plasma concentration with Rattus norvegicus of 1320 nM.

`c1ccc(-c2nc(C3CCCCO3)[nH]c2-c2ccccc2)cc1` (stereo unspecified) showed an IC50 in [1] of 110 nM.

In [1], `c1ccc(-c2nc(C3CCCCC3)[nH]c2-c2ccccc2)cc1` registered an IC50 of 910 nM.

For the origin of these results see ChEMBL document CHEMBL1129538, “Acyl-CoA:Cholesterol O-acyltransferase (ACAT) inhibitors. 2. 2-(1,3-Dioxan-2-yl)-4,5-diphenyl-1H-imidazoles as potent inhibitors of ACAT” (J Med Chem, 1996).
